Test results from ChEMBL document CHEMBL3352456, “Design, synthesis and biological activity of a novel Rutin analogue with improved lipid soluble properties” (Bioorg Med Chem, 2015).
Activity calls are given as the source filed them. No cut-off for these calls is given here.

What was measured:
K562 [1] = experiment: Induction of apoptosis in human K562 cells assessed as live cells at 10 uM after 3 days by Annexin-V staining-based assay (reference value: 87.33%); type: functional
Trichophyton tonsurans [2] = experiment: Antifungal activity against Trichophyton tonsurans Malmsten CBS 483.76 assessed as growth inhibition at 100 ug/ml measured on day 7 by sabouraud dextrose agar diffusion method relative to control; type: functional; details: Malmsten CBS 483.76, 168 h, read-out: GI
In short: (§1)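 Dermatophyte strains kept on Sabouraud dextrose agar slants. Mycelium disks (10 mm) from a stationary-phase culture grown at 26 ± 1 °C on cellophane over SDA to log phase, then moved onto SDA containing compound added from DMSO stock at 45 °C (final DMSO 0.1%; DMSO-only controls). Colony diameter measured daily for 7 days. % inhibition = (dex − dex')/dex × 100. Three replicates per concentration; mean of three independent experiments.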

K562 [3] = experiment: Induction of apoptosis in human K562 cells assessed as late apoptotic cells at 500 uM after 3 days by Annexin-V staining-based assay (reference value: 5.96%); type: functional
K562 [4] = experiment: Antiproliferative activity against human K562 cells assessed as cell number after 3 days by Coulter counter; details: K562, 72 h
[5] = tested on: Trichophyton mentagrophytes; experiment: Antifungal activity against Trichophyton mentagrophytes (Robin) Blanchard CBS 160.66 assessed as growth inhibition at 20 ug/ml measured on day 7 by sabouraud dextrose agar diffusion method relative to control; type: functional; details: (Robin) Blanchard CBS 160.66, 168 h, read-out: GI; in short: as §1
K562 [6] = experiment: Induction of apoptosis in human K562 cells assessed as early apoptotic cells at 1000 uM after 3 days by Annexin-V staining-based assay (reference value: 5.41%); type: functional
K562 [7] = experiment: Induction of apoptosis in human K562 cells assessed as apoptotic cells at 500 uM after 3 days by Annexin-V staining-based assay (reference value: 11.37%); type: functional
K562 [8] = experiment: Induction of apoptosis in human K562 cells assessed as dead cells at 1000 uM after 3 days by Annexin-V staining-based assay (reference value: 1.29%); type: functional
[9] = Antifungal activity against Microsporum canis Bodin CBS 4727 assessed as growth inhibition at 100 ug/ml measured on day 7 by sabouraud dextrose agar diffusion method relative to control; type: functional; in short: as §1
[10] = biological target: Nuclear factor NF-kappa-B complex (Homo sapiens) (UniProt Q00653+P19838+Q04206); experiment: Inhibition of NF-kappaB (unknown origin)/32P-labeled oligonucleotide interaction at 0.1 to 10 mM after 20 mins by electrophoretic mobility shift assay; type: protein-complex assay
In short: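 Probe was a double-stranded 32P-labelled oligonucleotide (0.25 ng) in buffer of 10% glycerol, 0.05% NP-40, 10 mM Tris-HCl pH 7.5, 50 mM NaCl, 0.5 mM DTT and 10 mM MgCl2. Compound and probe were bound for 20 min at room temperature, then recombinant NF-kappaB p50 was added for a further 20 min. Samples were run on 6% polyacrylamide in 0.25× TBE at 200 V.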

Trichophyton rubrum [11] = experiment: Antifungal activity against Trichophyton rubrum (Castellani) Sabouraud IHME 4321 assessed as growth inhibition at 20 ug/ml measured on day 7 by sabouraud dextrose agar diffusion method relative to control; type: functional; details: (Castellani) Sabouraud IHME 4321, 168 h, read-out: GI; in short: as §1
K562 [12] = experiment: Induction of apoptosis in human K562 cells assessed as live cells at 1000 uM after 3 days by Annexin-V staining-based assay (reference value: 87.33%); type: functional
K562 [13] = experiment: Induction of apoptosis in human K562 cells assessed as late apoptotic cells at 1000 uM after 3 days by Annexin-V staining-based assay (reference value: 5.96%); type: functional
K562 [14] = experiment: Induction of apoptosis in human K562 cells assessed as dead cells at 10 uM after 3 days by Annexin-V staining-based assay (reference value: 1.29%); type: functional
[15] = tested on: Trichophyton mentagrophytes; experiment: Antifungal activity against Trichophyton mentagrophytes (Robin) Blanchard CBS 160.66 assessed as growth inhibition at 100 ug/ml measured on day 7 by sabouraud dextrose agar diffusion method relative to control; type: functional; details: (Robin) Blanchard CBS 160.66, 168 h, read-out: GI; in short: as §1
Nannizzia gypsea [16] = experiment: Antifungal activity against Nannizzia gypsea (Bodin) Guiart et Grigoraki CBS 286.63 assessed as growth inhibition at 20 ug/ml measured on day 7 by sabouraud dextrose agar diffusion method relative to control; type: functional; in short: as §1
[17] = Antifungal activity against Microsporum canis Bodin CBS 4727 assessed as growth inhibition at 20 ug/ml measured on day 7 by sabouraud dextrose agar diffusion method relative to control; type: functional; in short: as §1
K562 [18] = experiment: Induction of apoptosis in human K562 cells assessed as dead cells at 5 uM after 3 days by Annexin-V staining-based assay (reference value: 1.29%); type: functional
Trichophyton violaceum [19] = experiment: Antifungal activity against Trichophyton violaceum Malmsten CBS 459.61 assessed as growth inhibition at 100 ug/ml measured on day 7 by sabouraud dextrose agar diffusion method relative to control; type: functional; details: Malmsten CBS 459.61, 168 h, read-out: GI; in short: as §1
[20] = Antioxidant activity assessed as inhibition of AAPH-induced peroxyl radical generation by oxygen radical absorbance capacity assay relative to trolox; type: physicochemical
In short: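 Run at 37 °C and pH 7.4 with fluorescein (85 nM) as the probe and AAPH as the peroxyl radical source. Compounds were dissolved fresh in PBS. Fluorescence read at ex 485/em 538 nm every 5 min for up to 30 min after AAPH addition. Net area under the decay curve (blank minus sample) was calibrated against Trolox at 10–50 μM and given as Trolox equivalents.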

K562 [21] = experiment: Induction of apoptosis in human K562 cells assessed as dead cells at 500 uM after 3 days by Annexin-V staining-based assay (reference value: 1.29%); type: functional
Trichophyton rubrum [22] = experiment: Antifungal activity against Trichophyton rubrum (Castellani) Sabouraud IHME 4321 assessed as growth inhibition at 100 ug/ml measured on day 7 by sabouraud dextrose agar diffusion method relative to control; type: functional; details: (Castellani) Sabouraud IHME 4321, 168 h, read-out: GI; in short: as §1
K562 [23] = experiment: Induction of apoptosis in human K562 cells assessed as early apoptotic cells at 500 uM after 3 days by Annexin-V staining-based assay (reference value: 5.41%); type: functional
K562 [24] = experiment: Induction of apoptosis in human K562 cells assessed as live cells at 5 uM after 3 days by Annexin-V staining-based assay (reference value: 87.33%); type: functional
Nannizzia gypsea [25] = experiment: Antifungal activity against Microsporum gypseum (Bodin) Guiart and Grigorakis IHME 3999 assessed as growth inhibition at 100 ug/ml measured on day 7 by sabouraud dextrose agar diffusion method relative to control; type: functional; details: (Bodin) Guiart and Grigorakis IHME 3999, 168 h, read-out: GI; in short: as §1
Paraphyton cookei [26] = experiment: Antifungal activity against Nannizzia cajetani Ajello CBS 495.70 assessed as growth inhibition at 20 ug/ml measured on day 7 by sabouraud dextrose agar diffusion method relative to control; type: functional; details: Ajello CBS 495.70, 168 h, read-out: GI; in short: as §1
K562 [27] = experiment: Induction of apoptosis in human K562 cells assessed as apoptotic cells at 10 uM after 3 days by Annexin-V staining-based assay (reference value: 11.37%); type: functional
K562 [28] = experiment: Induction of apoptosis in human K562 cells assessed as late apoptotic cells at 10 uM after 3 days by Annexin-V staining-based assay (reference value: 5.96%); type: functional
Trichophyton violaceum [29] = experiment: Antifungal activity against Trichophyton violaceum Malmsten CBS 459.61 assessed as growth inhibition at 20 ug/ml measured on day 7 by sabouraud dextrose agar diffusion method relative to control; type: functional; details: Malmsten CBS 459.61, 168 h, read-out: GI; in short: as §1
[30] = Antioxidant activity assessed as superoxide anion radical scavenging by photochemiluminescence method relative to trolox using formulation containing O/W; type: physicochemical
K562 [31] = experiment: Induction of apoptosis in human K562 cells assessed as late apoptotic cells at 5 uM after 3 days by Annexin-V staining-based assay (reference value: 5.96%); type: functional
Paraphyton cookei [32] = experiment: Antifungal activity against Nannizzia cajetani Ajello CBS 495.70 assessed as growth inhibition at 100 ug/ml measured on day 7 by sabouraud dextrose agar diffusion method relative to control; type: functional; details: Ajello CBS 495.70, 168 h, read-out: GI; in short: as §1
[33] = Antioxidant activity assessed as superoxide anion radical scavenging by photochemiluminescence method relative to trolox; type: physicochemical
In short: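 Superoxide was generated photochemically from luminol under UV light (351 nm). Lag time (water-soluble, ACW) or integrated light emission over 180 s (lipid-soluble, ACL) was compared with a Trolox standard curve. Samples were centrifuged 5 min at 16000 g and diluted 1:40 in water (ACW) or methanol (ACL). Triplicate determinations.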

Trichophyton tonsurans [34] = experiment: Antifungal activity against Trichophyton tonsurans Malmsten CBS 483.76 assessed as growth inhibition at 20 ug/ml measured on day 7 by sabouraud dextrose agar diffusion method relative to control; type: functional; details: Malmsten CBS 483.76, 168 h, read-out: GI; in short: as §1
Nannizzia gypsea [35] = experiment: Antifungal activity against Microsporum gypseum (Bodin) Guiart and Grigorakis IHME 3999 assessed as growth inhibition at 20 ug/ml measured on day 7 by sabouraud dextrose agar diffusion method relative to control; type: functional; in short: as §1
K562 [36] = experiment: Induction of apoptosis in human K562 cells assessed as early apoptotic cells at 10 uM after 3 days by Annexin-V staining-based assay (reference value: 5.41%); type: functional
Nannizzia gypsea [37] = experiment: Antifungal activity against Nannizzia gypsea (Bodin) Guiart et Grigoraki CBS 286.63 assessed as growth inhibition at 100 ug/ml measured on day 7 by sabouraud dextrose agar diffusion method relative to control; type: functional; in short: as §1
Epidermophyton floccosum [38] = experiment: Antifungal activity against Epidermophyton floccosum (Hartz) Langeron and Milochevitch CBS 358.93 assessed as growth inhibition at 20 ug/ml measured on day 7 by sabouraud dextrose agar diffusion method relative to control; type: functional; details: (Hartz) Langeron and Milochevitch CBS 358.93, 168 h, read-out: GI; in short: as §1
K562 [39] = experiment: Induction of apoptosis in human K562 cells assessed as live cells at 500 uM after 3 days by Annexin-V staining-based assay (reference value: 87.33%); type: functional
K562 [40] = experiment: Induction of apoptosis in human K562 cells assessed as apoptotic cells at 5 uM after 3 days by Annexin-V staining-based assay (reference value: 11.37%); type: functional
K562 [41] = experiment: Induction of apoptosis in human K562 cells assessed as early apoptotic cells at 5 uM after 3 days by Annexin-V staining-based assay (reference value: 5.41%); type: functional
K562 [42] = experiment: Induction of apoptosis in human K562 cells assessed as apoptotic cells at 1000 uM after 3 days by Annexin-V staining-based assay (reference value: 11.37%); type: functional
Epidermophyton floccosum [43] = experiment: Antifungal activity against Epidermophyton floccosum (Hartz) Langeron and Milochevitch CBS 358.93 assessed as growth inhibition at 100 ug/ml measured on day 7 by sabouraud dextrose agar diffusion method relative to control; type: functional; details: (Hartz) Langeron and Milochevitch CBS 358.93, 168 h, read-out: GI; in short: as §1

Chain of Nuclear factor NF-kappa-B complex (Homo sapiens) (P19838 whole entry, looked up): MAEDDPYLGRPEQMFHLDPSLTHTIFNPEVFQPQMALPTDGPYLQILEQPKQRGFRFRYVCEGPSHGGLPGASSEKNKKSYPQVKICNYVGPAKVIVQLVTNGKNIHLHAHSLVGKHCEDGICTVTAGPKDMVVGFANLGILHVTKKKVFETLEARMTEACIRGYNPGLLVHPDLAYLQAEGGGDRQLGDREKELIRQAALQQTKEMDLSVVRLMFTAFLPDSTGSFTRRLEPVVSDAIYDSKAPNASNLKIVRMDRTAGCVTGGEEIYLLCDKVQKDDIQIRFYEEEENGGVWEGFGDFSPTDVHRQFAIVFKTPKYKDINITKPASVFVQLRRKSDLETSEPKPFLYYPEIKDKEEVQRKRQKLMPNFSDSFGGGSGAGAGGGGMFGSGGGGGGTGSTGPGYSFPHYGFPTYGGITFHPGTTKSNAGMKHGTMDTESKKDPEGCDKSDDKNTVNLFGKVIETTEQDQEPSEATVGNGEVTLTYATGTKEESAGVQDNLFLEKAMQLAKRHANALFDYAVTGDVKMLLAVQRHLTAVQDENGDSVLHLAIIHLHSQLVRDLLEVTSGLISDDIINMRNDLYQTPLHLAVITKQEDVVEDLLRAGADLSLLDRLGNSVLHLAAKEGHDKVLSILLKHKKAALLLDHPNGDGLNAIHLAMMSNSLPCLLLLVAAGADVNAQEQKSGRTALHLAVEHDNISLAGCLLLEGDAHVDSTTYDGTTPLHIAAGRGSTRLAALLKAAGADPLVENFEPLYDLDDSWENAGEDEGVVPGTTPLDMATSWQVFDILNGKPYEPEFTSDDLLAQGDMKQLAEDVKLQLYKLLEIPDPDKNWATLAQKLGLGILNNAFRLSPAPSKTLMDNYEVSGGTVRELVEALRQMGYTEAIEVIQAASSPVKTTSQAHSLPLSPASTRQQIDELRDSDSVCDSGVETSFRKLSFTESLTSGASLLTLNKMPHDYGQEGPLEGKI
Chain of Nuclear factor NF-kappa-B complex (Homo sapiens) (Q00653 whole entry, looked up): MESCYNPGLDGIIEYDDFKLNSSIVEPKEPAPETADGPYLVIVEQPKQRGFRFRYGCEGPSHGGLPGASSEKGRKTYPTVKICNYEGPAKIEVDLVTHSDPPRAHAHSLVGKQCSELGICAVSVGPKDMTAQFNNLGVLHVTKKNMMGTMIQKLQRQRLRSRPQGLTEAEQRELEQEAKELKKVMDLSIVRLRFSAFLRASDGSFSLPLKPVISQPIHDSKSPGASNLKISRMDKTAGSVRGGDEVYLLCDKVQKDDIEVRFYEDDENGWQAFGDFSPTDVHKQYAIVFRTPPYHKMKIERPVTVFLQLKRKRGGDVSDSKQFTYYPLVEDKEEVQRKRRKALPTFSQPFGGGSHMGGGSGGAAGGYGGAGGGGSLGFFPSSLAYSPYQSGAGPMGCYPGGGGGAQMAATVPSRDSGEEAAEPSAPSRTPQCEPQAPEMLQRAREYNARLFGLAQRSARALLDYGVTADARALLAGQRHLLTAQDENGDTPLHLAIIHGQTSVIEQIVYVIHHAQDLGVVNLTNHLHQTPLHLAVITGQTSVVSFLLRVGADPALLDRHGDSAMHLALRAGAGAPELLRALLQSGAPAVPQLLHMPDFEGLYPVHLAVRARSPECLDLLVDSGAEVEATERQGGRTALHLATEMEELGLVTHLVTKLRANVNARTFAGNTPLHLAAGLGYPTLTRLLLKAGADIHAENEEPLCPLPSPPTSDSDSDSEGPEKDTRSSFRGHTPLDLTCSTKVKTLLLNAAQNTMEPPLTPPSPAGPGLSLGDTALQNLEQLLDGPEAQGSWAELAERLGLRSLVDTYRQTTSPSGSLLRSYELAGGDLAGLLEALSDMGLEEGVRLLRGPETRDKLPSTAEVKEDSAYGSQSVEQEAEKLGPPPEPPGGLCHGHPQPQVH
Chain of Nuclear factor NF-kappa-B complex (Homo sapiens) (Q04206 whole entry, looked up): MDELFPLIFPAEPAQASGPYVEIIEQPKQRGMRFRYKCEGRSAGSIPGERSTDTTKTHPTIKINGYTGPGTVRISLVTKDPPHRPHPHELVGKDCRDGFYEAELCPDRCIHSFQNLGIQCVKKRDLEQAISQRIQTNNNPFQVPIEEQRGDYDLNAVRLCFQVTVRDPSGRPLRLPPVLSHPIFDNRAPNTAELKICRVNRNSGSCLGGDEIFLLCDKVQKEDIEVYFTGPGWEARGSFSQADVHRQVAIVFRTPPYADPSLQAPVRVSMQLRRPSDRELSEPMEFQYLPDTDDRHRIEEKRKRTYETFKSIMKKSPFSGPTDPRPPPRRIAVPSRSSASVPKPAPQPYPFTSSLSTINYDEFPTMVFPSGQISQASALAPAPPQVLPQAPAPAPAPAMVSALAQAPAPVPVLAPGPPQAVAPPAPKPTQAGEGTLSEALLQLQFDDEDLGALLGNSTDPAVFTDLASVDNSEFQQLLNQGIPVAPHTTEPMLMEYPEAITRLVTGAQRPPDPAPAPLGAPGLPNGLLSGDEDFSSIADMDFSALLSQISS

In the case of `C[C@@H]1O[C@@H](OC[C@H]2O[C@@H](Oc3c(-c4ccc(O)c(O)c4)oc4cc(O)cc(O)c4c3=O)[C@H](O)[C@@H](O)[C@@H]2O)[C@H](O)[C@H](O)[C@H]1O` [RUTIN], the Activity (K562 [1]) is reported as “inactive”, the inhibition of growth at 100 µg/mL (Trichophyton tonsurans [2]) is reported as 2.8% and the Activity (K562 [3]) is reported as 4.05%. It also gave an IC50 (K562 [4]) of 897 µM, an inhibition of growth at 20 µg/mL [5] of 0% and an Activity (K562 [6]) of 8.6%. The Activity (K562 [7]) was 13.2%, the Activity (K562 [8]) was 0.4% and the “growth inhibition (GI)” value [9] was “inactive”. The inhibition [10] was “Active”, the inhibition of growth at 20 µg/mL (Trichophyton rubrum [11]) was 6.1% and the Activity (K562 [12]) was 84.85%. The Activity (K562 [13]) was 6.15%, the Activity (K562 [14]) was “inactive” and the inhibition of growth at 100 µg/mL [15] was 3.3%. The “growth inhibition (GI)” value (Nannizzia gypsea [16]) was “inactive”, the “growth inhibition (GI)” value [17] was “inactive” and the Activity (K562 [18]) was “inactive”. For the same compound, the inhibition of growth at 100 µg/mL (Trichophyton violaceum [19]) was 4.2%, the Activity [20] was 10708.06 µmol/g and the Activity (K562 [21]) was 0.65%. The inhibition of growth at 100 µg/mL (Trichophyton rubrum [22]) was 9.9%, the Activity (K562 [23]) was 9.15% and the Activity (K562 [24]) was “inactive”. For the same compound, the inhibition of growth at 100 µg/mL (Nannizzia gypsea [25]) was 4.1%, the inhibition of growth at 20 µg/mL (Paraphyton cookei [26]) was 3.3% and the Activity (K562 [27]) was “inactive”. For the same compound, the Activity (K562 [28]) was “inactive”, the inhibition of growth at 20 µg/mL (Trichophyton violaceum [29]) was 2.1% and the Activity [30] was 5.04 µmol/g. The Activity (K562 [31]) was “inactive”, the inhibition of growth at 100 µg/mL (Paraphyton cookei [32]) was 12.3% and the Activity [33] was 1883.08 µmol/g. For the same compound, the inhibition of growth at 20 µg/mL (Trichophyton tonsurans [34]) was 0%, the “growth inhibition (GI)” value (Nannizzia gypsea [35]) was “inactive” and the Activity (K562 [36]) was “inactive”. The “growth inhibition (GI)” value (Nannizzia gypsea [37]) was “inactive”, the inhibition of growth at 20 µg/mL (Epidermophyton floccosum [38]) was 1.9% and the Activity (K562 [39]) was 88.15%. The Activity (K562 [40]) was “inactive”, the Activity (K562 [41]) was “inactive” and the Activity (K562 [42]) was 14.75%. The inhibition of growth at 100 µg/mL (Epidermophyton floccosum [43]) was 2.2%.
